Data: publication PMC4206749 (Toxicological Research, 2014)

Assays:
[1] = tested on: Salmonella typhimurium strain TA1537; assay: Bacterial reverse mutation assay; format: cell-based
[2] = tested on: L5178Y Tk^+/− mouse lymphoma cells; assay: In vitro comet assay; format: cell-based; conditions: 4 hr
CHL cells = assay: Cytotoxicity assay; format: cell-based, Chinese hamster; conditions: 7.81 to 1,000 μg/ml, 24 hr treatments
Summary of the method: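 MTT viability test. Cells were seeded at 1 × 10^4 per well overnight, then exposed 24 hr to test compound; CHL range 7.81 to 1,000 μg/ml. MTT was added at 0.5 mg/ml final for 4 hr at 37℃, followed by DMSO lysis and absorbance at 550 nm. Values are percent of untreated control, with triplicate samples in three independent experiments; IC50 was calculated for CHL.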

[3] = tested on: L5178Y Tk^+/− mouse lymphoma cells; assay: Cytotoxicity assay; format: cell-based
[4] = tested on: S. typhimurium strains (TA98, TA100, TA1535, and TA1537) or E. coli strain (WP2 uvrA); assay: Bacterial reverse mutation assay, all five tester strains; format: cell-based, Salmonella typhimurium, Escherichia coli
Summary of the method: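 Pre-incubation Ames test per OECD 471 with S. typhimurium TA98, TA100, TA1535, TA1537 and E. coli WP2 uvrA. Bacteria plus test compound in DMSO (DMSO as negative control), with S9 mix (10% S9 plus cofactors) or 0.1 M phosphate buffer pH 7.4, were incubated 20 min at 37℃ shaking. Plated in histidine/biotin or tryptophan top agar, incubated 48 hr at 37℃, revertants counted. Triplicate plates; dose ratio about 2.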

[5] = tested on: 2 Gy irradiated Chinese hamster ovary (CHO)-K1 cells; conditions: 2 Gy irradiated CHO-K1 cells; cited from earlier work

Oc1ccc(-c2ccc3cc(O)ccc3c2)c(O)c1 [HS-1793, 4-(6-hydroxy-2-naphthyl)-1,3-benzenediol]
Number of reverse mutants/plate (Mean ± SD) ([1]; TA1537, with S9 activation, 625 μg/plate): 14 ± 2 reverse mutants/plate
Number of reverse mutants/plate (Mean ± SD) ([1]; TA1537, with S9 activation, 1,250 μg/plate): 14 ± 1 reverse mutants/plate
Number of reverse mutants/plate (Mean ± SD) ([1]; TA1537, with S9 activation, 2,500 μg/plate): 16 ± 3 reverse mutants/plate
Number of reverse mutants/plate (Mean ± SD) ([1]; TA1537, with S9 activation, 5,000 μg/plate): 15 ± 2 reverse mutants/plate
Number of reverse mutants/plate (Mean ± SD) ([1]; TA1537, without S9 activation, 78.1 μg/plate): 14 ± 2 reverse mutants/plate
Number of reverse mutants/plate (Mean ± SD) ([1]; TA1537, without S9 activation, 156.3 μg/plate): 17 ± 6 reverse mutants/plate
Number of reverse mutants/plate (Mean ± SD) ([1]; TA1537, without S9 activation, 312.5 μg/plate): 13 ± 4 reverse mutants/plate
Number of reverse mutants/plate (Mean ± SD) ([1]; TA1537, without S9 activation, 625 μg/plate): 14 ± 3 reverse mutants/plate
Number of reverse mutants/plate (Mean ± SD) ([1]; TA1537, without S9 activation, 1,250 μg/plate): 15 ± 6 reverse mutants/plate
Number of reverse mutants/plate (Mean ± SD) ([1]; TA1537, without S9 activation, 2,500 μg/plate): 18 ± 1 reverse mutants/plate
Number of reverse mutants/plate (Mean ± SD) ([1]; TA1537, without S9 activation, 5,000 μg/plate): 13 ± 2 reverse mutants/plate
% DNA in tail ([2]; S9 Mix (+), 3.9 μg/ml): 0.98 ± 0.13%
Olive moment ([2]; S9 Mix (+), 3.9 μg/ml): 0.41 ± 0.04 μm
Tail length ([2]; S9 Mix (+), 3.9 μg/ml): 0.86 ± 0.04 μm
Tail moment ([2]; S9 Mix (+), 3.9 μg/ml): 0.04 ± 0.01 μm
% DNA in tail ([2]; S9 Mix (+), 7.8 μg/ml): 1.16 ± 0.08%
Olive moment ([2]; S9 Mix (+), 7.8 μg/ml): 0.56 ± 0.06 μm
Tail length ([2]; S9 Mix (+), 7.8 μg/ml): 0.95 ± 0.13 μm
Tail moment ([2]; S9 Mix (+), 7.8 μg/ml): 0.06 ± 0.01 μm
% DNA in tail ([2]; S9 Mix (+), 15.5 μg/ml): 1.42 ± 0.16%
Olive moment ([2]; S9 Mix (+), 15.5 μg/ml): 0.78 ± 0.12 μm
Tail length ([2]; S9 Mix (+), 15.5 μg/ml): 1.04 ± 0.06 μm
Tail moment ([2]; S9 Mix (+), 15.5 μg/ml): 0.13 ± 0.02 μm
% DNA in tail ([2]; S9 Mix (+), 31 μg/ml): 1.58 ± 0.11%
Olive moment ([2]; S9 Mix (+), 31 μg/ml): 0.80 ± 0.17 μm
Tail length ([2]; S9 Mix (+), 31 μg/ml): 1.17 ± 0.07 μm
Tail moment ([2]; S9 Mix (+), 31 μg/ml): 0.09 ± 0.02 μm
% DNA in tail ([2]; S9 Mix (+), 62 μg/ml): 1.65 ± 0.09%
Olive moment ([2]; S9 Mix (+), 62 μg/ml): 0.85 ± 0.15 μm
Tail length ([2]; S9 Mix (+), 62 μg/ml): 1.20 ± 0.03 μm
Tail moment ([2]; S9 Mix (+), 62 μg/ml): 0.15 ± 0.01 μm
% DNA in tail ([2]; S9 Mix (−), 3.9 μg/ml): 0.93 ± 0.21%
Olive moment ([2]; S9 Mix (−), 3.9 μg/ml): 0.42 ± 0.03 μm
Tail length ([2]; S9 Mix (−), 3.9 μg/ml): 1.49 ± 0.36 μm
Tail moment ([2]; S9 Mix (−), 3.9 μg/ml): 0.03 ± 0.01 μm
% DNA in tail ([2]; S9 Mix (−), 7.8 μg/ml): 1.09 ± 0.37%
Olive moment ([2]; S9 Mix (−), 7.8 μg/ml): 0.62 ± 0.05 μm
Tail length ([2]; S9 Mix (−), 7.8 μg/ml): 1.98 ± 0.27 μm
Tail moment ([2]; S9 Mix (−), 7.8 μg/ml): 0.07 ± 0.02 μm
% DNA in tail ([2]; S9 Mix (−), 15.5 μg/ml): 1.61 ± 0.49%
Olive moment ([2]; S9 Mix (−), 15.5 μg/ml): 0.75 ± 0.07 μm
Tail length ([2]; S9 Mix (−), 15.5 μg/ml): 2.11 ± 0.41 μm
Tail moment ([2]; S9 Mix (−), 15.5 μg/ml): 0.13 ± 0.03 μm
% DNA in tail ([2]; S9 Mix (−), 31 μg/ml): 2.13 ± 0.36%
Olive moment ([2]; S9 Mix (−), 31 μg/ml): 0.98 ± 0.09 μm
Tail length ([2]; S9 Mix (−), 31 μg/ml): 2.75 ± 0.37 μm
Tail moment ([2]; S9 Mix (−), 31 μg/ml): 0.16 ± 0.03 μm
% DNA in tail ([2]; S9 Mix (−), 62 μg/ml): 2.52 ± 0.34%
Olive moment ([2]; S9 Mix (−), 62 μg/ml): 1.01 ± 0.07 μm
Tail length ([2]; S9 Mix (−), 62 μg/ml): 2.82 ± 0.46 μm
Tail moment ([2]; S9 Mix (−), 62 μg/ml): 0.21 ± 0.05 μm
% DNA in the tail, tail length, TM, or OM versus vehicle ([2]; presence or absence of metabolic activation): No significant differences
Cell viability (MTT) (CHL cells): decreased in dose dependent manner
Cell viability (MTT) ([3]; 62.5 μg/ml for 4 hr): no reduction of viable cell numbers > 70%
Cell viability (dose-range study) ([3]; 24 hr treatments): decreased in dose dependent manner
HS-1793 related toxicity (reduced revertant numbers and/or thinning of the background lawn) ([4]; 5,000 μg/plate, absence or presence of S9 metabolic activation): not observed
Revertant frequencies compared to concurrent vehicle control ([4]; any dose (78.1~5,000 μg/plate), any tester strain, with or without the S9 mix): No increases in revertant frequencies
ROS and cellular DNA damage [5]: significantly decreased
